These results are taken from PMC3132447 (Diabetes, Obesity & Metabolism, 2011).

For data set [1] the following is noted: subcutaneously injected; cited from earlier work.
Data set [2] concerns obese subjects with type 2 diabetes. Briefly: Hypoglycaemia and adverse events. It counts as in vivo, human. Particulars: for Severe hypoglycaemia / Subjects with hypoglycaemia with blood glucose below 56 mg/dl / Subjects with an episode of hypoglycaemia 3–6 h after insulin administration: 0.2 U/kg s.c.; for Subjects with an episode of hypoglycaemia 3–6 h after insulin administration: blood glucose <70 mg/dl.

For data set [3], the system named is NEFA. Kind of data set: Non-esterified fatty acid. It counts as in vivo, human. Particulars: for Mean NEFA concentration after subsequent increase / Time of lowest mean NEFA concentration: 0.2 U/kg s.c. before standardized meal; for Mean NEFA concentration after subsequent increase: after the nadir, within 6-h period; for Time of lowest mean NEFA concentration / Mean NEFA concentration at start (before decrease): obese T2DM; for Mean NEFA concentration at start (before decrease): baseline. Summed up:
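Obese T2DM adults (n = 30) fasted 12 h with oral agents withheld. In a randomized two-way crossover with a 7-day washout, they received 0.2 U/kg s.c. of test insulin analogue within 2 min before a 692-kcal meal (54% carbohydrate, 17% protein, 28% lipid) eaten within 30 min. Plasma NEFA was sampled from −20 min to 6 h by validated kit; mean profiles.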

Data set [4] deals with obese subjects with type 2 diabetes. Kind of data set: Postprandial plasma glucose after a standardized test meal. Particulars: n = 30; for Time to 10% of total glucose AUC / Time to 20% of total glucose AUC / Time to ΔGLUmax: 0.2 U/kg s.c. before standardized meal, obese T2DM, median. The format is in vivo, human. In a few lines: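 Same crossover, fasting, 0.2 U/kg s.c. premeal dosing and standardized 692-kcal meal. Plasma glucose was sampled at −20, −10 and 0 min, every 10 min to 2 h, then every 15 min to 6 h. AUCs used the linear trapezoidal rule; incremental AUCs and GLUmax used ANOVA (subject, treatment, sequence, period). Ratio 90% CIs used Fieller's theorem on untransformed data; times used Wilcoxon with Hodges–Lehmann 90% CI.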

The nature of data set [5]: Serum insulin analogue concentrations after subcutaneous bolus. The format is in vivo, human. Particulars: n = 30; for Time to fraction of total insulin AUC (10%) / Time to fraction of total insulin AUC (20%) / Tmax (time to peak insulin concentration) / Insulin AUC0–1 h/AUC0–6 h, geometric mean / Insulin AUC0–2 h/AUC0–6 h, arithmetic mean (value in brackets) / Insulin AUC0–2 h/AUC0–6 h, geometric mean / Insulin AUC0–4 h/AUC0–6 h, arithmetic mean (value in brackets) / Insulin AUC0–4 h/AUC0–6 h, geometric mean: 0.2 U/kg s.c. before standardized meal, obese T2DM; for Time to fraction of total insulin AUC (10%) / Time to fraction of total insulin AUC (20%) / Tmax (time to peak insulin concentration): median; for Insulin AUC0–1 h/AUC0–6 h, geometric mean / Insulin AUC0–2 h/AUC0–6 h, arithmetic mean (value in brackets) / Insulin AUC0–2 h/AUC0–6 h, geometric mean / Insulin AUC0–4 h/AUC0–6 h, arithmetic mean (value in brackets) / Insulin AUC0–4 h/AUC0–6 h, geometric mean: serum analogue. In a few lines: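 Same crossover and 0.2 U/kg s.c. premeal dosing in obese T2DM (n = 30). Serum test insulin analogue was measured by an analogue-specific kit at a central laboratory over 6 h. Non-compartmental analysis gave Cmax, Tmax and linear-trapezoidal AUC fractions. Ratios with 90% CI used ANOVA on ln-transformed data; times used Hodges–Lehmann 90% CI for median differences.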

[6] abbreviates: point estimate (90% CI), Fieller's Theorem, untransformed data.
The mark [7] stands for this setting: point estimate (90% CI), Hodges and Lehmann method.
Where [8] appears, read: point estimate (90% CI), ln-transformed data.

Marks after values point to notes of the source that are not given here.

In the case of regular human insulin [RHI], in data set [1], the Duration of action is given as more than 8 h and the “Time of peak effect after dosing” value is 3 h.
In the case of insulin aspart, in data set [2], the Severe hypoglycaemia entry was “no cases of severe hypoglycaemia requiring intervention”, the “Subjects with hypoglycaemia with blood glucose below 56 mg/dl” value was “eight” and the “Subjects with an episode of hypoglycaemia 3–6 h after insulin administration” value was 15 subjects. Moreover, in data set [2] (episodes outside 3–6 h, one value per episode), the “Time of the remaining hypoglycaemia episodes after administration” value was determined as 60 min. Besides, in data set [3], the “Mean NEFA concentration after subsequent increase” value was 0.31 mmol/L, the “Time of lowest mean NEFA concentration” value is 120 min and the “Mean NEFA concentration at start (before decrease)” value was determined as 0.51 mmol/L. Moreover, in data set [4], the “Time to 10% of total glucose AUC” value is recorded as 40.0 ^† min, the “Time to 20% of total glucose AUC” value was 65.0 ^† min and the “Time to ΔGLUmax” value was 59.5 ^† min. For the same substance, in data set [5], the “Time to fraction of total insulin AUC (10%)” value is listed as 60.5 ^† min; the “Time to fraction of total insulin AUC (20%)” value was 91.0 ^† min; the “Tmax (time to peak insulin concentration)” value was 93.0 ^† min; the “Insulin AUC0–1 h/AUC0–6 h, geometric mean” value is 11%. In data set [5], the “Insulin AUC0–2 h/AUC0–6 h, arithmetic mean (value in brackets)” value amounted to 3.6%; the “Insulin AUC0–2 h/AUC0–6 h, geometric mean” value worked out at 35%; the “Insulin AUC0–4 h/AUC0–6 h, arithmetic mean (value in brackets)” value turned out to be 4.3%; the “Insulin AUC0–4 h/AUC0–6 h, geometric mean” value was 77%.
On to insulin glulisine, for which, in data set [2], the Severe hypoglycaemia entry is recorded as “no cases of severe hypoglycaemia requiring intervention”, the “Subjects with hypoglycaemia with blood glucose below 56 mg/dl” value is listed as “Five” and the “Subjects with an episode of hypoglycaemia 3–6 h after insulin administration” value turned out to be 10 subjects. In data set [3], the “Mean NEFA concentration after subsequent increase” value is 0.32 mmol/L, the “Time of lowest mean NEFA concentration” value amounted to 180 min and the “Mean NEFA concentration at start (before decrease)” value is 0.50 mmol/L. In data set [4], the “Time to 10% of total glucose AUC” value is 40.0 ^† min, the “Time to 20% of total glucose AUC” value was 67.5 ^† min and the “Time to ΔGLUmax” value was 60.0 ^† min. Moreover, in data set [4] (setting [6]), the “GLUmax, mean ratio glulisine/aspart” value is recorded as 94% (90–99); the “Glucose AUC0–1 h, mean ratio glulisine/aspart” value is on record as 94% (90–99); the “Glucose AUC0–1 h/AUC0–6 h, mean ratio glulisine/aspart” value was 95% (92–99); the “Glucose AUC0–2 h/AUC0–6 h, mean ratio glulisine/aspart” value is recorded as 96% (94–99). For the same substance, in data set [4] (setting [6]), the “Glucose AUC0–4 h/AUC0–6 h, mean ratio glulisine/aspart” value is listed as 99% (97–100); the “Glucose AUC0–6 h, mean ratio glulisine/aspart” value is recorded as 98% (95–104); the “ΔGLUmax, mean ratio glulisine/aspart” value is given as 81% (70–100). Moreover, in data set [4] (setting [7]), the “Time to 10% of total glucose AUC, median difference glulisine vs aspart” value was -2 min; the “Time to 20% of total glucose AUC, median difference glulisine vs aspart” value was 0 (−4 to 3) min; the “Time to ΔGLUmax, median difference glulisine vs aspart” value is -5 min. In addition, in data set [4] (point estimate (90% CI), analysis of variance, untransformed data), the “GLUmax, mean difference glulisine vs aspart” value was -11 mg/dL. Moreover, in data set [5], the “Time to fraction of total insulin AUC (10%)” value was 60.0 ^† min; the “Time to fraction of total insulin AUC (20%)” value is 90.0 ^† min; the “Tmax (time to peak insulin concentration)” value is 120.0 ^† min; the “Insulin AUC0–1 h/AUC0–6 h, geometric mean” value was 14%. In addition, in data set [5], the “Insulin AUC0–2 h/AUC0–6 h, arithmetic mean (value in brackets)” value was found to be 3.6%; the “Insulin AUC0–2 h/AUC0–6 h, geometric mean” value is listed as 36%; the “Insulin AUC0–4 h/AUC0–6 h, arithmetic mean (value in brackets)” value worked out at 4.3%; the “Insulin AUC0–4 h/AUC0–6 h, geometric mean” value came to 78%. The “Tmax, median difference glulisine vs aspart” value in data set [5] (setting [7]) is on record as 17 min. Moreover, in data set [5] (setting [8]), the “Insulin AUC0–1 h/AUC0–6 h, mean ratio glulisine/aspart” value is 127% (106–152); the “Insulin AUC0–2 h/AUC0–6 h, mean ratio glulisine/aspart” value is given as 103% (95–110); the “Insulin AUC0–4 h/AUC0–6 h, mean ratio glulisine/aspart” value is 101% (99–103).
